Values without a mark were called inactive. Inconclusive results are not listed. Activity calls are given as the source filed them.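 The calls were made as follows, unless noted: active = RAM network inhibition above 8.4% in each of two replicates, 3 SD over the compound average; inconclusive = above 8.4% inhibition in only one replicate; inactive = 8.4% inhibition or less in each replicate.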
Columns and labels:
[1] = S. cerevisiae growth inhibition in permissive medium (OD615), pilot counter-assay for S. cerevisiae lifespan shortening project, permissive growth control (AID 705;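 active = growth inhibition above 25% in both replicates, a cutoff set 3 SD above the mean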); conditions: OD615, 24 h, at 10 µM, stronger effect = higher value
Outline: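 System: Engineered DeaD yeast | Buffer or medium: SC raffinose/galactose permissive medium | Incubation: Cells pre-grown 4 h, then 24 h compound exposure, 30 °C humidified | Measured by: Absorbance (optical density) at 615 nm | Read-out: Reduction in yeast growth (OD615)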

[2] = S. cerevisiae growth inhibition in restrictive medium, OD615, pilot screen, restrictive growth control, yeast lifespan reduction project (AID 706;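 active = growth inhibition above a set limit, 3 SD over mean compound inhibition, in both replicates, cut at about 43% in these data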;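 also: modified DeaD lifespan yeast strain shifted to restrictive glucose medium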); conditions: OD615, 48 h, at 10 µM, stronger effect = higher value
Outline: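 Material: modified S. cerevisiae; Medium: glucose-based CSMM-D restrictive medium; Compound dosing: one concentration, 10 µM final, 0.25% DMSO; Incubation: 48 h compound exposure at 30 °C; Measured by: OD615.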

[3] = doxorubicin toxicity protection in MRP-1 cells – H69AR cells, CellTiter-Glo, duplicate, MRP-1 activator project, pilot screen (AID 807;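 active = viability increase at or above a cutoff of the median across tested compounds plus 3 SD, cut at about 8.5% in these data, passing the limit was not always enough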;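 also: compound pretreatment 18-22 h then 72 h combined with doxorubicin; 0% = doxorubicin alone and 100% = vehicle without doxorubicin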); conditions: H69AR viability with doxorubicin, CellTiter-Glo luminescence; at 10 µM; stronger effect = higher value
[4] = viability of HCT116 without oncogenic beta-catenin – human colon tumor cells, pilot screen (AID 823;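 active = cell viability at or below a set limit in both duplicate runs, the limit being the all-compound median minus 4 SD, cut at about 23% in these data, passing the limit was not always enough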;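 also: 0% = wells killed by 20 µM Hyamine and 100% = untreated DMSO cell wells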); conditions: HCT116 beta-catenin knockout viability, CellTiter-Glo, 60 h; at 10 µM; stronger effect = lower value
[5] = viability of PTEN-null HCT116 cells – cell-based, HCT116 clonal line, CellTiter-Glo, pilot screen (AID 824;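 active = viability at or below 27.92% in each of two runs, the all-compound median minus 4 SD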;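 also: 0% = 20 µM Hyamine control and 100% = vehicle cell control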); conditions: HCT116 PTEN-deleted viability, 60 h, at 10 µM, stronger effect = lower value
[6] = RAM pathway blockade in budding yeast – dse1pr::URA3 reporter, 5-FOA selection, pilot screen (AID 869;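 active = inhibition over a set limit, the all-compound mean plus 3 SD, in both replicate runs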;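 also: 0% = DMSO wells with no growth and 100% = 10 µM 1-NA-PP1 with full growth; RAM network block rescues cells from 5-FOA so hits raise OD615 growth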); conditions: S. cerevisiae dse1pr::URA3 5-FOA growth, OD615, 2 d; at 10 µM; stronger effect = higher value; strain carries analog-sensitive mutant Cbk1 kinase
[7] = RAM signaling pathway blockade in yeast – S. cerevisiae, Pdr1DBD-CYC8 efflux-inhibited sensitized strain, primary screen (AID 1298);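 also: 0% = DMSO untreated cells without growth and 100% = 10 µM 1-NA-PP1 full growth; higher means more yeast growth rescued from 5-FOA killing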; conditions: S. cerevisiae cbk1-as DSE1-URA3 strain, 5-FOA growth OD615, 2 d; at 50 µM; stronger effect = higher value

## COC(=O)C1=C(C)OC(N)=C(C#N)C1c1ccccc1F (stereo not drawn)
[1]
  growth inhibition: -9.68%
[2]
  growth inhibition: -3.74%
[3]
  viability increase: -3.38%
[4]
  viability: 94.9%
[5]
  viability: 98.1%
[6]
  inhibition: -0.37%
[7]
  RAM network inhibition: -0.76%

## CCCn1c(-c2ccc(OC)cc2)nc2ccccc21
[1]
  growth inhibition: -16.6%
[2]
  growth inhibition: -12.9%
[3]
  viability increase: -0.51%
[4]
  viability: 74.4%
[5]
  viability: 71.9%
[6]
  inhibition: 2.18%
[7]
  RAM network inhibition: 7.97%

## COc1ccc(OCC(=O)Nc2cccc(C(C)=O)c2)cc1
[1]
  growth inhibition: 0.595%
[2]
  growth inhibition: 15.9%
[3]
  viability increase: -0.88%
[4]
  viability: 93.9%
[5]
  viability: 94.6%
[6]
  inhibition: 0.74%
[7]
  RAM network inhibition: 2.7%

## O=c1[nH]c2c(s1)C=Nc1ccccc1N2
[1]
  growth inhibition: -5.34%
[2]
  growth inhibition: 3.4%
[3]
  viability increase: -2.29%
[4]
  viability: 89.9%
[5]
  viability: 91.6%
[6]
  inhibition: 1.6%
[7]
  RAM network inhibition: 0.32%

## Cc1cc(N2CCOCC2)nc(NCc2ccccc2)n1
[1]
  growth inhibition: 3.04%
[2]
  growth inhibition: -5.48%
[3]
  viability increase: -3.86%
[4]
  viability: 72%
[5]
  viability: 64.8%
[6]
  inhibition: 1.17%
[7]
  RAM network inhibition: 4.85%

## COC(=O)C1C2C=CC3(CN(c4ccc(Cl)c(F)c4)C(=O)C13)O2 (stereo not drawn)
[1]
  growth inhibition: -5.96%
[2]
  growth inhibition: 0.405%
[3]
  viability increase: -1.28%
[4]
  viability: 94.6%
[5]
  viability: 91.8%
[6]
  inhibition: 1.67%
[7]
  RAM network inhibition: 2.93%

## Cn1cccc1Cc1nnc(SCC(=O)NCCc2ccccc2)n1-c1ccc(F)cc1
[1]
  growth inhibition: -6.41%
[2]
  growth inhibition: 5.7%
[3]
  viability increase: -2.38%
[4]
  viability: 93.7%
[5]
  viability: 93.3%
[6]
  inhibition: 2.35%
[7]
  RAM network inhibition: 5.42%

## CCCC(=O)Nc1ccccc1-c1nnc(SC)[nH]c1=O
[1]
  growth inhibition: -10.4%
[2]
  growth inhibition: 1.72%
[3]
  viability increase: -2.76%
[4]
  viability: 113%
[5]
  viability: 99.3%
[6]
  inhibition: 1.06%
[7]
  RAM network inhibition: 1.27%

## N#CCCN1CCN(S(=O)(=O)c2ccc(S(=O)(=O)N3CCCC3)cc2)CC1
[1]
  growth inhibition: 0.995%
[2]
  growth inhibition: 7.04%
[3]
  viability increase: 1.73%
[4]
  viability: 101%
[5]
  viability: 104%
[6]
  inhibition: 1.29%
[7]
  RAM network inhibition: 8.15%

## Cc1cccc(N(C(=O)Nc2ccccc2)C2=NCC(C)S2)c1 (stereo not drawn)
[1]
  growth inhibition: -14.6%
[2]
  growth inhibition: -6.9%
[3]
  viability increase: 0.22%
[4]
  viability: 103%
[5]
  viability: 94.4%
[6]
  inhibition: -0.8%
[7]
  RAM network inhibition: 2.52%

## CN1C(=O)NC(c2ccccc2)C2=C1CN(Cc1ccco1)C2=O (stereo not drawn)
[1]
  growth inhibition: -6.95%
[2]
  growth inhibition: -14.4%
[3]
  viability increase: -2.48%
[4]
  viability: 90.4%
[5]
  viability: 89.7%
[6]
  inhibition: 1.47%
[7]
  RAM network inhibition: 3%

## COc1cccc(C(=O)NCCn2ccc3ccccc32)c1
[1]
  growth inhibition: -0.9%
[2]
  growth inhibition: -3.15%
[3]
  viability increase: -1.6%
[4]
  viability: 95.3%
[5]
  viability: 90.6%
[6]
  inhibition: 0.825%
[7]
  RAM network inhibition: 2.48%

## COc1ccccc1N1CCN(C(=O)C2CCN(S(=O)(=O)c3ccccc3)CC2)CC1
[1]
  growth inhibition: -0.075%
[2]
  growth inhibition: 2.96%
[3]
  viability increase: -1.42%
[4]
  viability: 92.6%
[5]
  viability: 95.6%
[6]
  inhibition: 1.07%
[7]
  RAM network inhibition: 5.76%

## Nc1nc(N2CCOCC2)nc(N(c2ccccc2)c2ccccc2)n1
[1]
  growth inhibition: -17.1%
[2]
  growth inhibition: -9.3%
[3]
  viability increase: -1.89%
[4]
  viability: 107%
[5]
  viability: 92.4%
[6]
  inhibition: 1.93%
[7]
  RAM network inhibition: 1.9%

## O=C(CCCCn1c(=O)[nH]c2ccccc2c1=O)NC1CCN(Cc2ccccc2)CC1
[1]
  growth inhibition: -14.6%
[2]
  growth inhibition: -22.8%
[3]
  viability increase: -0.32%
[4]
  viability: 91.4%
[5]
  viability: 89%
[6]
  inhibition: 0.41%
[7]
  RAM network inhibition: 0.63%

## O=C1c2ccccc2CCC1C(O)c1ccccn1 (stereo not drawn)
[1]
  growth inhibition: -8.87%
[2]
  growth inhibition: -15.8%
[3]
  viability increase: -3.89%
[4]
  viability: 95.5%
[5]
  viability: 99.2%
[6]
  inhibition: 2.49%
[7]
  RAM network inhibition: 1.24%

## CC(C)NC(=O)C1(O)c2ccccc2NC(=O)N1c1ccc(Cl)c(Cl)c1 (stereo not drawn)
[1]
  growth inhibition: -5.92%
[2]
  growth inhibition: -12.9%
[3]
  viability increase: -2.69%
[4]
  viability: 89.6%
[5]
  viability: 93.9%
[6]
  inhibition: 0.375%
[7]
  RAM network inhibition: 2.53%

## CCCn1c(C2CC(=O)N(c3cc(OC)ccc3OC)C2)nc2ccccc21 (stereo not drawn)
[1]
  growth inhibition: -6.39%
[2]
  growth inhibition: -14.7%
[3]
  viability increase: -2.88%
[4]
  viability: 98.4%
[5]
  viability: 94.8%
[6]
  inhibition: 1.6%
[7]
  RAM network inhibition: 5%

## O=C(CCC1CCCC1)c1c(O)c2ccccc2oc1=O
[1]
  growth inhibition: 0.51%
[2]
  growth inhibition: 13.6%
[3]
  viability increase: -2.11%
[4]
  viability: 69.4%
[5]
  viability: 67.7%
[6]
  inhibition: 0.63%
[7]
  RAM network inhibition: -1.56%

## Cn1cc(SCC(=O)NCc2ccc3c(c2)OCO3)c2ccccc21
[1]
  growth inhibition: 4.09%
[2]
  growth inhibition: -1.53%
[3]
  viability increase: -4.24%
[4]
  viability: 98.3%
[5]
  viability: 95.1%
[6]
  inhibition: 1.17%
[7]
  RAM network inhibition: 4.4%

## C=CC1C(N2CCOCC2)C(C)(C)S1(=O)=O (stereo not drawn)
[1]
  growth inhibition: 4.78%
[2]
  growth inhibition: 5.46%
[3]
  viability increase: -1.46%
[4]
  viability: 102%
[5]
  viability: 101%
[6]
  inhibition: 1.38%
[7]
  RAM network inhibition: -0.28%

## N#Cc1nc(-c2ccccc2F)oc1NC1CCCCC1
[1]
  growth inhibition: -18.3%
[2]
  growth inhibition: -17.6%
[3]
  viability increase: -2.53%
[4]
  viability: 87.7%
[5]
  viability: 87.6%
[6]
  inhibition: 0.64%
[7]
  RAM network inhibition: 6%

## Brc1cccc(-c2nnc3sc(CNCc4ccco4)cn23)c1
[1]
  growth inhibition: 1.61%
[2]
  growth inhibition: 47.3% (active)
[3]
  viability increase: -4.13%
[4]
  viability: 94.2%
[5]
  viability: 99.3%
[6]
  inhibition: 1.97%
[7]
  RAM network inhibition: 8.75%

## O=C(CCn1c(=O)sc2ccccc21)NCc1ccccc1
[1]
  growth inhibition: 4.34%
[2]
  growth inhibition: -2.52%
[3]
  viability increase: -0.79%
[4]
  viability: 107%
[5]
  viability: 105%
[6]
  inhibition: 2%
[7]
  RAM network inhibition: 2.7%

Source: PubChem BioAssay
